For data set [1], the system named is PC-3 cells. Kind of data set: XTT cytotoxicity assay in PC-3 cells. It is filed as cell-based. The conditions noted are these: 24 h and 72 h, n = 4 (Figures 6, 7). The method, boiled down: (§1)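 Cells kept in RPMI with 10% FBS and 1% penicillin–streptomycin at 37 °C, 5% CO2. Seeded at 6 × 10^3 (LNCaP) or 3 × 10^3 (PC-3) per well, attached 24 h, then exposed to free drugs or leucine-coupled drugs. At 24 and 72 h, XTT added for 3 h at 37 °C; absorbance read at 450 nm. Controls: 0.05% DMSO and medium alone. Mean ± SD, n = 4.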

The subject of the next data set is LNCaP cells. Kind of data set: XTT cytotoxicity assay in LNCaP cells. Type of data set: cell-based. The conditions noted are these: 24 h and 72 h, n = 4 (Figures 6, 7). Summed up:
as §1

For data set [2] the following is noted: cited from earlier work.
The subject of data set [3] is PC-3 cells. The conditions noted are these: PC-3 cells do not express PSA; ref 10 (Bakthavatsalam et al. 2020); cited from earlier work.

On to `COC1C(=O)C2(C)C(OC)CC3OCC3(OC(C)=O)C2C(OC(=O)c2ccccc2)C2(O)CC(OC(=O)C(OC(=O)C(N)CC(C)C)C(NC(=O)OC(C)(C)C)c3ccccc3)C(C)=C1C2(C)C` [L-cabazitaxel, NH2-Leu-Cabazitaxel], for which, in the data set with PC-3 cells [1], the “cytotoxicity of drug compared with its leucine conjugate, PC-3” value is “comparable cytotoxicity”. In the data set on LNCaP cells, the “cytotoxicity of drug compared with its leucine conjugate, LNCaP” value is “comparable cytotoxicity”.
`CCc1c2c(nc3ccc(O)cc13)-c1cc3c(c(=O)n1C2)COC(=O)C3(CC)OC(=O)C(N)CC(C)C` (stereo not shown) [L–SN–38, NH2-Leu–SN–38]: in the data set on PC-3 cells [1], the “cytotoxicity of drug compared with its leucine conjugate, PC-3” value is on record as “comparable cytotoxicity”. Besides, the “cytotoxicity of drug compared with its leucine conjugate, LNCaP” value in the data set with LNCaP cells is listed as “comparable cytotoxicity”.
For `CCc1c2c(nc3ccc(O)cc13)-c1cc3c(c(=O)n1C2)COC(=O)[C@]3(O)CC` [SN-38, 7-Ethyl-10-hydroxycamptothecin], the “cytotoxicity of drug compared with its leucine conjugate, PC-3” value in the data set on PC-3 cells [1] is given as “comparable cytotoxicity”. Also, in the data set with LNCaP cells, the “cytotoxicity of drug compared with its leucine conjugate, LNCaP” value was “comparable cytotoxicity”. Moreover, in data set [2], the “potency relative to CPT-11 in inducing antitumor activity” value was 100- to 1000 fold.
Regarding `CO[C@H]1C(=O)[C@]2(C)[C@@H](OC)C[C@H]3OC[C@@]3(OC(C)=O)[C@H]2[C@H](OC(=O)c2ccccc2)[C@]2(O)C[C@H](OC(=O)[C@H](O)[C@@H](NC(=O)OC(C)(C)C)c3ccccc3)C(C)=C1C2(C)C` [cabazitaxel], in the data set on PC-3 cells [1], the “cytotoxicity of drug compared with its leucine conjugate, PC-3” value is “comparable cytotoxicity”. Also, the “cytotoxicity of drug compared with its leucine conjugate, LNCaP” value in the data set on LNCaP cells was “comparable cytotoxicity”.
For Ac-HSSKLQL-PAB-dithiocarbamate, the “cytotoxicity in PC-3 cells” value in the data set with PC-3 cells [3] was “demonstrated cytotoxicity in PC-3 cells”.

These data come from publication PMC12059896 (ACS Omega, 2025).
